Measured values reported in PMC6221542 (Science Advances, 2018).

Key:
H4K20me1 = assay: Peptide microarray, chromodomain binding to H4K20me1; parameters: species or system human; settings: no dsDNA in binding buffer
Summary of the method: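 Custom array of 467 unmodified and modified peptides (synthesized, desalted, mass-spec checked), each spotted in triplicate on glass slides. Chromodomain proteins were bound to the printed array and analyzed by a previously described protocol. The CBX1 mutant chromodomain was instead screened on a commercial modified-histone peptide array.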

[1] = test system: methylated H3K9 and H3K27 peptides; assay: Peptide microarray, chromodomain binding profile; parameters: species or system human; settings: cluster 3 = H3K9 peptides with different PTMs
Summary of the method: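 Array of 467 unmodified and modified peptides (desalted, mass-spectrometry checked) printed in triplicate spots on glass slides and probed with chromodomain proteins. Signal intensities converted to z scores per chromodomain using all its intensities: z = (x − mean)/SD. Hierarchical clustering grouped chromodomains into three categories and peptides into six clusters by binding preference.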

interaction with H4K20me1 (in words) (H4K20me1): did not show interaction with this mark
B1: MS3L1: MS3L1 chromodomain, cloned sequence 29-94 (protein, UniProt Q8N5Y2 29-94, looked up, fragment)
chain: VLYDAKIVDVIVGKDEKGRKIPEYLIHFNGWNRSWDRWAAEDHVLRDTDENRRLQRKLARKAVARL
modifications: chromodomain
interaction with peptide cluster 3 (in words) [1]: lacked significant interaction with cluster 3
